How the values were obtained:
[1] = target: T1, Dopamine receptor (Mus musculus) (UniProt P51436+Q8BLD9+Q61616+P61168+P30728); experiment: Black mice were injected intraperitoneally with 100 uMol of test compound and Striatal levels of dopamine in mice measured after 24 hours; assay type: functional
Method in brief: (§1)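 Male C-57 black mice, 8–10 weeks old, 25–30 g, six per data point. Dosed ip at 100 μmol/kg in 50 μL normal saline every hour for 4 h; controls received saline only. Times counted from the last injection. Striata dissected and stored at −80 °C. Dopamine measured by HPLC with electrochemical detection after alumina extraction, with DHBA as internal standard; reported as ng/mg tissue.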

[2] = target: T1, Dopamine receptor (Mus musculus); experiment: (§2) Black mice were injected intraperitoneally with 100 uMol /kg of test compound and Striatal levels of dopamine in mice measured after 4 hours; assay type: functional; method in brief: as §1
[3] = target: T1, Dopamine receptor (Mus musculus); experiment: (§3) Black mice were injected intraperitoneally with 100 uMol of test compound and Striatal levels of Dopamine in mice measured after 1 month; assay type: functional; method in brief: as §1
[4] = target: T2, Amine oxidase [flavin-containing] B (Bos taurus, UniProt P56560); experiment: Rate of oxidation against monoamine oxidase-B (MAO-B)
T2 sequence (P56560 whole entry): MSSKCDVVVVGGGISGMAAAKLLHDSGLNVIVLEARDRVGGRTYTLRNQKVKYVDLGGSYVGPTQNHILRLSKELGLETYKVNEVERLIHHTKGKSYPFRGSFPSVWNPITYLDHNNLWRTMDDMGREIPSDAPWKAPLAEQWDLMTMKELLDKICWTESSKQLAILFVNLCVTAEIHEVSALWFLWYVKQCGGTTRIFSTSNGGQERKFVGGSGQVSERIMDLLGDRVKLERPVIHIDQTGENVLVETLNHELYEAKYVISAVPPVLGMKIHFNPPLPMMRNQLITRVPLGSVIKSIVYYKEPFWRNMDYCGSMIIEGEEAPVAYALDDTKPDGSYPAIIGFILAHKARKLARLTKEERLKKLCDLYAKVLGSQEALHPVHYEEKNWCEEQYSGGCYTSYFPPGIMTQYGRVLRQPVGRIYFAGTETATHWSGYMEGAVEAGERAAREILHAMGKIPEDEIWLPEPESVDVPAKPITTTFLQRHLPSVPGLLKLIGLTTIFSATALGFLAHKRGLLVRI
Method in brief: (§4)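 Beef liver mitochondrial MAO-B, purified, 0.1 unit in 50 mM sodium phosphate pH 7.2 with 0.2% reduced Triton X-100. Substrate at 3 mM (3.0 mM). Initial rate of dihydropyridinium product formation read spectrophotometrically at its λmax (345 nm for MPDP⁺, 360 nm for the tricyclic products), in nmol min⁻¹ mL⁻¹. Controls held 10⁻⁶ M pargyline.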

[5] = target: T1, Dopamine receptor (Mus musculus); experiment: Black mice were injected intraperitoneally with 100 uMol of test compound and Striatal levels of dopamine in mice measured after 1 week; assay type: functional; method in brief: as §1
[6] = target: T2, Amine oxidase [flavin-containing] B; experiment: Binding affinity against Monoamine oxidase B
Method in brief: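 Beef liver mitochondrial MAO-B, purified and cleared of heme protein by sucrose-gradient centrifugation; 0.02 unit enzyme in 50 mM sodium phosphate pH 7.2 with 0.2% (w/v) reduced Triton X-100. Inhibitor at 0–500 μM or 0–100 μM against benzylamine 0.17–3.3 mM. Oxidation followed at 250 nm as initial rates. Lineweaver–Burk plots; Ki taken from secondary replots of slope vs inhibitor concentration.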

[7] = target: T2, Amine oxidase [flavin-containing] B; experiment: Rate of oxidation against monoamine oxidase B; method in brief: as §4
[8] = tested on: Mus musculus; experiment: as §3; assay type: functional; method in brief: as §1
[9] = tested on: Mus musculus; experiment: Black mice were injected intraperitoneally with 100 uMol of test compound and Striatal levels of Dopamine in mice measured after 1 week; assay type: functional; method in brief: as §1
[10] = tested on: Mus musculus; experiment: Black mice were injected intraperitoneally with 100 uMol of test compound and Striatal levels of Dopamine in mice measured after 24 hours; assay type: functional; method in brief: as §1
[11] = tested on: Mus musculus; experiment: as §2; assay type: functional; method in brief: as §1

Structure (SMILES) | Dopamine level [1] [ng/mg] | Dopamine level [2] [ng/mg] | Dopamine level [3] [ng/mg] | Rate of oxidation [4] [nM min-1 ml-1] | Dopamine level [5] [ng/mg] | Ki [6] [µM] | Rate of oxidation [7] [nM min-1 ml-1] | Dopamine level [8] [ng/mg] | Dopamine level [9] [ng/mg] | Dopamine level [10] [ng/mg] | Dopamine level [11] [ng/mg]
CN1CC=C(c2ccccc2)CC1 | 6.5 | 4.8 | 5 | 25.87 | 2.7 | – | – | – | – | – | –
CN1CCC2=C(Cc3ccccc32)C1 | – | – | – | – | – | 75 | 0.21 | 21.9 | 18.2 | 24.5 | 6.5
CN1CCc2c([nH]c3ccccc23)C1 | – | – | – | – | – | 400 | 0.1 | – | – | – | –
CN1CCC2C(=Cc3ccccc32)C1 (centres undefined) | – | – | – | – | – | 65 | 0 | 19.2 | 16.4 | 30.3 | 4.3

From ChEMBL document CHEMBL1124403, “Studies on semirigid tricyclic analogues of the nigrostriatal toxin 1-methyl-4-phenyl-1,2,3,6-tetrahydropyridine” (J Med Chem, 1989)
